Values after ≈ are worked out from the molar mass of the structure shown. Active and inactive are the calls of the source. The calls are words filed in the database; no cut-off is given here.
Assays:
[1] = Cmax in Balb/c mouse plasma at 2 mg/kg, administered intranasally; assay type: ADME, organism-based; design: route nasal, dose 2 mg/kg; conditions: inhaled or intranasal
Procedure, shortened: (§1)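 Male Balb/c mice (21–25 g) dosed intranasally with freshly prepared formulation in 1% DMSO plus 0.125% CMC. Terminal bleeding and lung collection from 5 min to 72 h. K2EDTA blood taken as blood aliquots or spun for plasma. Lung homogenised 1:5 in water. Samples were protein-precipitated with acetonitrile/methanol (2:1) plus roxithromycin internal standard and quantified by LC–MS/MS. LLOQ 0.5 ng/mL (blood/plasma) and 2.5 ng/mL (lung).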

PBMC [2] = assay: Antiinflammatory activity in human PBMC assessed as inhibition of anti-CD3-induced TNFalpha production after 48 hrs; assay type: functional, cell-based
Procedure, shortened: (§2)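 Thawed cryopreserved human PBMCs were preincubated 1 h at 37 °C, 5% CO2, then exposed to test compound for 1 h before LPS, anti-CD3 or PHA stimulation. Supernatants were collected at 6, 24 or 48 h according to each cytokine's peak, and cytokines quantified by Luminex multiplex bead assay. 10-point titration starting at 20 µM, in duplicate, with constant DMSO. Parallel Alamar Blue cytotoxicity check under 48 h PHA.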

Haemophilus influenzae = assay: Antibacterial activity against Haemophilus influenzae ATTC 49247 by broth microdilution method; assay type: functional
Procedure, shortened: (§3)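 CLSI broth microdilution with double dilutions in 96-well plates. For streptococci, 5% horse serum replaced lysed blood in the medium. Inocula were grown on Columbia agar with 5% sheep blood for streptococci, Mueller–Hinton chocolate agar for H. influenzae, and Mueller–Hinton agar for staphylococci. Read-out is MIC in mg/L.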

PBMC [3] = assay: Antiinflammatory activity in human PBMC assessed as inhibition of anti-CD3-induced IL-12p70 production after 48 hrs; assay type: functional, cell-based; procedure, shortened: as §2
Moraxella catarrhalis = assay: Antibacterial activity against Moraxella catarrhalis ATCC 23246 by broth microdilution method; assay type: functional; procedure, shortened: as §3
Streptococcus pneumoniae = assay: Antibacterial activity against efflux mediated macrolide-resistant Streptococcus pneumoniae Ci137 by broth microdilution method; assay type: functional
Procedure, shortened: (§4)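 MICs by CLSI broth microdilution with double dilutions, except that Streptococcus medium used 5% horse serum in place of lysed blood. Bacteria were pre-grown on Columbia agar with 5% sheep blood (streptococci) or Mueller–Hinton agar (staphylococci).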

Rattus norvegicus [4] = assay: Antiinflammatory activity against ovalbumin-induced airway allergic Brown-Norway rat model assessed as decrease of macrophages in bronchoalveolar lavage fluid at 32 mg/kg administered intranasally as dry powder measured on day 29 after ovalbumin challenge; assay type: functional, organism-based; design: dose 32 mg/kg; conditions: Lung
Procedure, shortened: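 Brown-Norway rats sensitised by OVA injection on day 1, boosted on days 14 and 20. Treatment with 32 mg/kg or air control on day 27, followed 1 h later by 60 min OVA inhalation challenge. BAL cells differentiated about 48 h post-challenge (day 29). Comparison was against a sensitised, challenged, untreated group. Mean + SD, n = 10, Dunnett test.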

Rattus norvegicus [5] = assay: Antiinflammatory activity against ovalbumin-induced airway allergic Brown-Norway rat model assessed as decrease of eosinophil peroxidase activity in bronchoalveolar lavage fluid at 32 mg/kg administered intranasally as dry powder measured on day 29 after ovalbumin challenge; assay type: functional, Lung; design: scale not given: the % may be the effect or the level left
[6] = Tmax in Balb/c mouse plasma at 2 mg/kg, administered intranasally; assay type: ADME, organism-based; design: dose 2 mg/kg; conditions: inhaled or intranasal; procedure, shortened: as §1
[7] = Cmax in Balb/c mouse lung at 2 mg/kg, administered intranasally; assay type: ADME, organism-based; design: dose 2 mg/kg, route nasal; conditions: inhaled or intranasal; procedure, shortened: as §1
[8] = Drug uptake in mouse J774A1 cells at 10 uM after 3 hrs by LC-MS/MS method; assay type: ADME, cell-based; conditions: j774.a1, 3 h
Procedure, shortened: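 Uptake in J774A.1 macrophages seeded two days before at 2 × 10^5 cells/well. Cells were exposed to 10 µM compound for 3 h in DMEM/25 mM Hepes without supplements, washed with ice-cold PBS and lysed in 0.5% Triton X-100. Lysate was measured by LC–MS/MS, using a cell volume of 1.68 µL per 10^6 cells. Result is the I/E ratio, with E taken as 10 µM.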

PBMC [9] = assay: Antiinflammatory activity in human PBMC assessed as inhibition of PHA-induced IL-8 production after 6 hrs; assay type: functional, cell-based; procedure, shortened: as §2
Streptococcus pyogenes [10] = assay: Antibacterial activity against erythromycin susceptible Streptococcus pyogenes 3565 by broth microdilution method; assay type: functional; procedure, shortened: as §3
Streptococcus pyogenes [11] = assay: Antibacterial activity against efflux mediated macrolide-resistant Streptococcus pyogenes Finland 2 by broth microdilution method; assay type: functional; procedure, shortened: as §4
[12] = Tmax in Balb/c mouse blood at 2 mg/kg, administered intranasally; assay type: ADME, organism-based; design: dose 2 mg/kg; conditions: whole blood, inhaled or intranasal; procedure, shortened: as §1
[13] = Tmax in Balb/c mouse lung at 2 mg/kg, administered intranasally; assay type: ADME, organism-based; design: dose 2 mg/kg; conditions: inhaled or intranasal; procedure, shortened: as §1
PBMC [14] = assay: Antiinflammatory activity in human PBMC assessed as inhibition of PHA-induced IL-1beta production after 6 hrs; assay type: functional, cell-based; procedure, shortened: as §2
[15] = Half life in Balb/c mouse plasma at 2 mg/kg, administered intranasally; assay type: ADME, organism-based; design: dose 2 mg/kg; conditions: inhaled or intranasal; procedure, shortened: as §1
[16] = Half life in Balb/c mouse blood at 2 mg/kg, administered intranasally; assay type: ADME, organism-based; design: dose 2 mg/kg; conditions: whole blood, inhaled or intranasal; procedure, shortened: as §1
PBMC [17] = assay: Antiinflammatory activity in human PBMC assessed as inhibition of PHA-induced IL-10 production after 48 hrs; assay type: functional, cell-based; procedure, shortened: as §2
Staphylococcus aureus = assay: Antibacterial activity against constitutive-resistant to macrolide, licosamide and streptogramin Staphylococcus aureus PK2 by broth microdilution method; assay type: functional; procedure, shortened: as §4
Streptococcus pyogenes [18] = assay: Antibacterial activity against constitutive-resistant to macrolide, licosamide and streptogramin Streptococcus pyogenes 166 GR-Micro by broth microdilution method; assay type: functional; procedure, shortened: as §4
[19] = AUC (0 to infinity) in Balb/c mouse lung at 2 mg/kg, administered intranasally; assay type: ADME, organism-based; design: time infinity, route nasal, dose 2 mg/kg; conditions: inhaled or intranasal; procedure, shortened: as §1
Glucocorticoid receptor = biological target: T1, Glucocorticoid receptor (Homo sapiens, UniProt P04150); assay: Displacement of [3H]-dexamethasone human glucocorticoid receptor alpha expressed in 293 MSR cells after 60 mins by scintillation counting; assay type: cell-based
T1 sequence (P04150 whole entry): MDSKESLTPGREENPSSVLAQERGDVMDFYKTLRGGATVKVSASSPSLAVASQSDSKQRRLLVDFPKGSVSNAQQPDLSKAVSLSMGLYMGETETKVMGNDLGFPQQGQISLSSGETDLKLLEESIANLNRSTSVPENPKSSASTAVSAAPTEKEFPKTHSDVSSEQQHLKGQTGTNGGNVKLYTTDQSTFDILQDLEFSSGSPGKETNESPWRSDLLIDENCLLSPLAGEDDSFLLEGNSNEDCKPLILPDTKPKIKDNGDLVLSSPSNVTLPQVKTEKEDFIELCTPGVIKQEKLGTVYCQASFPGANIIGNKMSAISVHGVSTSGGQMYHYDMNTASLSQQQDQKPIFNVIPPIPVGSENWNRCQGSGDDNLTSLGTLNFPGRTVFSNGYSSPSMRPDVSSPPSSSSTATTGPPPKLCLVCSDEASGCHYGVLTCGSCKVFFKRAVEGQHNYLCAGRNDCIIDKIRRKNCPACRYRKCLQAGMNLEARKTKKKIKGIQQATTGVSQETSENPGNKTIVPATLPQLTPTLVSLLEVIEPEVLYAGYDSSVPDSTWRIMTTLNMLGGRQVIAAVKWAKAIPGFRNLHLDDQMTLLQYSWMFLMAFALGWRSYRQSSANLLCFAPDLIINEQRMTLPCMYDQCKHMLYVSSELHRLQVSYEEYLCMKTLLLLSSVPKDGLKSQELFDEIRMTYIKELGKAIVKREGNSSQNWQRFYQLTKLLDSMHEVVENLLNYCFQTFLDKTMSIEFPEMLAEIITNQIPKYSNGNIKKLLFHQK

PBMC [20] = assay: Antiinflammatory activity in human PBMC assessed as inhibition of PHA-induced IL-2 production after 48 hrs; assay type: functional, cell-based; procedure, shortened: as §2

CC[C@H]1OC(=O)[C@H](C)[C@@H](O[C@H]2C[C@@](C)(OC)[C@@H](O)[C@H](C)O2)[C@H](C)[C@@H](O[C@@H]2O[C@H](C)C[C@H](N(C)C)[C@H]2O)[C@](C)(O)C[C@@H](C)CN(CCCNC(=O)[C@H]2[C@H](C)C[C@H]3[C@@H]4CCC5=CC(=O)C=C[C@]5(C)[C@@]4(F)[C@@H](O)C[C@@]32C)[C@H](C)[C@@H](O)[C@]1(C)O
Cmax [1]: 223 ng/mL | EC50 (PBMC [2]): 0.037 µM | MIC (Haemophilus influenzae): 64 µg/mL (≈ 56.3 µM) | EC50 (PBMC [3]): 0.017 µM | MIC (Moraxella catarrhalis): 8 µg/mL (≈ 7.04 µM) | MIC (Streptococcus pneumoniae): 32 µg/mL (≈ 28.2 µM) | Activity (Rattus norvegicus [4]): Active | Activity (Rattus norvegicus [5]): 50% | Tmax [6]: 15 min | Cmax [7]: 2410 ng/mL | Drug uptake [8]: Active | EC50 (PBMC [9]): 3.05 µM | MIC (Streptococcus pyogenes [10]): 0.25 µg/mL (≈ 0.22 µM) | MIC (Streptococcus pyogenes [11]): 32 µg/mL (≈ 28.2 µM) | Tmax [12]: 15 min | Tmax [13]: 4.8 min | EC50 (PBMC [14]): 13.8 µM | half-life [15]: 54 min | half-life [16]: 54 min | EC50 (PBMC [17]): 5.12 µM | MIC (Staphylococcus aureus): > 64 µg/mL | MIC (Streptococcus pyogenes [18]): > 64 µg/mL | AUC(0-inf) [19]: 9680 ng·h/mL | EC50 (Glucocorticoid receptor): 0.43 µM | EC50 (PBMC [20]): > 20 µM
